# Source: PubChem
# Shown are actives, neighbours in structure and some others; about 2% of the full set was active somewhere.
# APJ antag: APJ receptor antagonism; AID 2521; inhibition, % at 20 µM; P35414; CHO-K1 APJ beta-arrestin complementation, luminescence; hit rate 0.32% among 330,000;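 active = inhibition above about 40% at 20 µM, limit read from the data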;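 also: cells challenged with 10 nM apelin-13 agonist together with compound; plate controls were apelin-13 plus DMSO wells for no effect and DMSO wells lacking apelin-13 for full effect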
# Target sequence (P35414 whole entry, looked up): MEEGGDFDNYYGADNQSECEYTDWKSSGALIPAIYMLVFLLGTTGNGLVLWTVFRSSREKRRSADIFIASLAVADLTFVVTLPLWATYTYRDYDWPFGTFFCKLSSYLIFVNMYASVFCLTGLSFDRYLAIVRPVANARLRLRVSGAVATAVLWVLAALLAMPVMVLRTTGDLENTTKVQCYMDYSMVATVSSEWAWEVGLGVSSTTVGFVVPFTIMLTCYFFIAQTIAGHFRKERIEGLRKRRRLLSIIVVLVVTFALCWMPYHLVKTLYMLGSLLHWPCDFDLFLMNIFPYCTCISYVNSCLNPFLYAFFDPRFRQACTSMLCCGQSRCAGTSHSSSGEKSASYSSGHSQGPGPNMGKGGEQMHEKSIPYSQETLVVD
# APJ ag: APJ receptor agonism | P35414 | CHO-K1 APJ PathHunter beta-arrestin, luminescence; 0% DMSO wells, 100% apelin | activation, % at 20 µM | hit rate 0.11% among 330,000;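 active = activation more than six SD over the plate average, tested at 20 µM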;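 also: 0% = DMSO alone and 100% = apelin-13 at 10 nM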
#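 Test system: CHO-K1 APJ beta-arrestin complementation cell line. Amount: cell density 1000 per well. Controls: DMSO negative, 10 nM Apelin-13 positive. Signal: luminescent beta-gal fragment complementation, chemiluminescent substrate. Read-out basis: agonist-driven arrestin binding to APJ. Timing: compound stimulation 90 min at 25 °C, detection 60 min.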
# EBI2 block: EBI2 (human) antagonism. AID 651636. inhibition, % at 5 µM. hit rate 0.81% among 360,000. EBI2 beta-arrestin recruitment, luminescence, 7a,25-OHC stimulated; in the data active = inhibition above about 38%;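 also: enzyme fragment complementation signal reports receptor beta-arrestin coupling in cells; 0% = agonist plus DMSO wells and 100% = wells without agonist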
# Target sequence (P32249 whole entry, looked up, the tested form may be a part): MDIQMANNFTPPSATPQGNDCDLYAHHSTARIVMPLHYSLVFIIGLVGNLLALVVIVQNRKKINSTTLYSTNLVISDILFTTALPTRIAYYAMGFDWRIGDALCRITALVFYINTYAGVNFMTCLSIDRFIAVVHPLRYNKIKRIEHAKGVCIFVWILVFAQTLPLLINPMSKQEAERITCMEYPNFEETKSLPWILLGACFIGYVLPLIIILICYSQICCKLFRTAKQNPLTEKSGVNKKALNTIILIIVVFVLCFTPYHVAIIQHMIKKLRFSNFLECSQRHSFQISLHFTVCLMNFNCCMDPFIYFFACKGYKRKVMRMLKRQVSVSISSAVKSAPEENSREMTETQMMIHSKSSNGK
# CCR6 antag: blocks CCL20-driven beta-arrestin recruitment at human CCR6 | P51684 | CHO-K1 CCR6 PathHunter beta-arrestin, luminescence, CCL20-stimulated | inhibition, % at 20 µM | hit rate 0.49% among 340,000 | AID 493098;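 active = compounds whose inhibition of the agonist-driven luminescence signal at 20 µM reaches about 50%, limit read from the data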;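 also: cells stimulated with CCL20 at 14 nM final; plate controls were DMSO with CCL20 for no effect and DMSO without agonist for full effect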
# CXCR6 block: blocks human CXCR6 beta-arrestin recruitment. inhibition, % at 20 µM. AID 602244. hit rate 0.36% among 360,000. O00574. CHO-K1 PathHunter CXCR6 beta-arrestin, luminescence; in the data active = inhibition above about 34%, passing the limit was not always enough;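 also: antagonist mode with CXCL16 agonist at 10 nM final; 0% = 10 nM CXCL16 with DMSO and 100% = unstimulated wells without agonist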
# FXN GAA850 act: activators of GAA850 frataxin (FXN) promoter. hit rate 0.56% among 360,000. activation, % at 6 µM. HEK293 lucGAA850 FXN promoter luciferase reporter, 24 h; percent of 10 µM SAHA response;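 active = activation above the average of all compounds screened plus 3 SD, cutoff fixed separately per campaign, cut at about 7.5% in these data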;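 also: 0% = DMSO wells and 100% = 10 µM SAHA wells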
# EBI2 conf: confirmation of human EBI2 receptor antagonists; shares compounds with EBI2 block; EBI2 beta-arrestin luminescence, 7a,25-OHC antagonism; inhibition, % at 5 µM; hit rate 29% among 2,400; AID 651997;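 active = inhibition of at least 50%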
# EBI2 agonist: EBI2 agonism counter-screen. 2,400 tested, under 10 active. activation, % at 5 µM. EBI2-expressing cells, agonist mode, luminescence, 60 min; 0% vehicle, 100% 7α,25-dihydroxycholesterol control. shares compounds with EBI2 block;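 active = activation of at least 50%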
# bGal cs: beta-galactosidase inhibition counter-screen. purified beta-galactosidase, luminescent Galacton Star, 15 min. AID 652176. shares compounds with EBI2 block. hit rate 1% among 2,400. inhibition, % at 5 µM;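 active = replicate-average signal at least 3 plate SD below neutral wells, shown as high inhibition, flagging enzyme-inhibiting false positives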;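 also: 0% = DMSO wells with enzyme and 100% = wells lacking enzyme; higher means stronger loss of beta-gal luminescence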
# Active calls of the source: *; · = not tested or not shown.
SMILES,APJ antag,APJ ag,EBI2 block,CCR6 antag,CXCR6 block,FXN GAA850 act,EBI2 conf,EBI2 agonist,bGal cs
Cc1c(C(=O)N2CCN(C(=O)c3ccccc3)CC2)oc2ccc(F)cc12,-5.6,-5.6,51.1*,10.1,-0.9,-0.6,8.7,-0.1,-10.1
O=C(Nc1cccc(S(=O)(=O)N2CCCC2)c1)[C@H]1C[C@H](O)[C@@H](CO)O1,·,·,-5.0,·,4.8,0.4,·,·,·
O=C(Nc1ccc2c(c1)CCC2)c1cc(=O)[nH]c2ccccc12,3.3,1.2,-2.8,7.9,-4.9,1.2,·,·,·
COc1ccc(C(=O)C2CCN(C(=O)Nc3ccc(C)cc3)CC2)cc1,5.1,-3.2,49.1*,-4.9,-7.9,0.6,15.0,1.3,3.4
O=C(CCCc1cccs1)NCCc1c[nH]c2ccccc12,-1.1,0.5,45.9*,18.0,3.1,0.9,19.7,3.0,2.1
Cc1cc(C)cc(NC(=O)C2CCCN(c3ncccn3)C2)c1 (centres undefined),15.1,-0.6,-7.9,18.9,7.3,1.4,·,·,·
Cc1cccc(S(=O)(=O)NC(=O)C2(C)CCN2C(=O)c2ccccc2)c1 (centres undefined),·,·,-2.8,·,2.4,-0.4,·,·,·
Cc1cc(OCC(=O)N(C)Cc2ccccc2)ccc1Br,14.2,-0.8,91.4*,23.3,2.4,1.3,86.7*,-1.0,8.2
COc1cc(OC)cc(C(=O)N2CCN(C(=O)c3ccc(-c4ccccc4)cc3)CC2)c1,-12.2,-1.4,89.0*,-5.7,1.0,4.6,66.9*,-1.2,-1.1
C[C@H](CO)N1C[C@H](C)[C@@H](CN(C)S(=O)(=O)c2ccc(F)cc2)OCc2cn(nn2)CCCC1=O,·,·,-6.0,·,3.9,-1.8,·,·,·
Cc1ccccc1CSc1nnc(-c2ccncc2)n1C,3.7,-3.0,6.4,11.9,3.2,2.8,·,·,·
COc1ccc(OCC(=O)N(C)CC2COc3ccccc3O2)cc1 (centres undefined),11.2,-1.4,45.5*,7.6,3.5,1.6,24.1,-0.9,-4.8
CC(=O)N1CCN(C(=O)c2ccc(Oc3ccccc3)cc2)CC1,5.3,-3.2,2.5,-7.0,3.8,-1.9,·,·,·
CC1(c2cccs2)CC(c2cccs2)=C(C#N)C(=O)N1 (centres undefined),-5.9,3.5,84.8*,0.1,0.5,-2.4,64.2*,1.7,6.2
COc1ccc(S(=O)(=O)N2CCCOC2CNC(=O)C(=O)NCc2ccccc2C)cc1 (centres undefined),·,·,-0.4,·,5.9,-1.5,·,·,·
O=C(c1ccccc1)N1CCN(C(=O)c2ccc(OC(F)(F)F)cc2)CC1,0.9,0.1,52.7*,-0.2,0.7,0.0,28.0,1.7,11.3
O=C(CCn1cnc2ccccc21)N/N=C/C=C/c1ccccc1,5.8,1.3,45.8*,8.0,-3.9,0.7,52.0*,0.7,5.0
COc1ccc(Cl)cc1C(=O)NNC(=O)c1ccc(F)c(S(=O)(=O)N2CCOCC2)c1,4.2,-4.6,5.3,10.6,4.7,2.3,·,·,·
[O-]C1=N[N+](=C(c2ccccc2)c2ccccc2)C1,·,·,1.7,10.8,-2.9,-2.3,·,·,·
Cc1cccc(N2CCN(C(=O)c3ccc4ncsc4c3)CC2)c1C,·,·,74.2*,5.5,-3.3,-2.5,65.0*,-0.2,-12.8
CCCCCC(=O)N1C[C@H](n2cc(COC(=O)c3ccccc3)nn2)[C@@H](O)C[C@@H]1c1ccc(OC)cc1,·,·,12.2,·,9.4,-0.5,·,·,·
CCOc1ccc(N2CC(C(=O)NC3CCSC3=O)CC2=O)cc1 (centres undefined),14.8,2.8,6.9,7.3,4.2,2.6,·,·,·
COc1cccc2sc(NN)nc12,-0.3,-5.8,-4.5,11.9,3.8,3.5,·,·,·
O=C(NCCc1ccccc1)C1CCC(Cn2c(=O)c3ccccc3n(Cc3cccc(F)c3)c2=O)CC1 (centres undefined),9.8,-2.8,61.1*,5.8,8.6,1.1,29.4,-1.6,-8.6
CCCCn1c(N)c(N(CC(C)C)C(=O)CSc2nnc(C)n2-c2ccc(OC)cc2)c(=O)[nH]c1=O,-56.7,7.5,-4.9,0.0,3.1,0.0,·,·,·
SMILES,APJ antag,APJ ag,EBI2 block,CCR6 antag,CXCR6 block,FXN GAA850 act,EBI2 conf,EBI2 agonist,bGal cs
O=C(NC1CCCC1)C(c1ccncc1)N(Cc1ccccc1)C(=O)Cc1cccs1 (centres undefined),15.9,-0.5,-1.2,2.5,5.5,3.5,·,·,·
Nc1nc(Cl)cc(N2CCC(c3cc(-c4ccc(Cl)cc4Cl)n[nH]3)CC2)n1,2.5,4.4,45.5*,-8.0,-7.4,-0.3,14.4,-1.1,-15.2
CC(C)COC(=O)C(C#N)c1nc2ccccc2nc1N1CCN(Cc2ccccc2)CC1 (centres undefined),3.6,4.5,46.0*,24.6,15.6,0.7,33.5,-0.5,7.0
COc1ccc(OC)c(C(=O)NC(CC(N)=O)c2ccc(N3CCN(c4ccccn4)CC3)c([N+](=O)[O-])c2)c1 (centres undefined),-1.6,-4.1,7.5,22.2,3.4,-0.9,·,·,·
CN(CCOc1ccccc1)C(=O)C1CCC(=O)N(CCc2ccc(Cl)cc2)C1 (centres undefined),-10.6,0.4,53.9*,13.6,0.7,2.1,38.6,1.2,-2.2
Cc1ccc(S(=O)(=O)N2CCC(C(=O)OCCOc3ccccc3)CC2)cc1C,10.4,-4.1,45.5*,12.6,-8.6,0.4,40.2,-1.5,-20.1
CCOc1ncccc1C(=O)NNC(=O)CSc1ccc(Cl)cc1,2.6,-4.0,3.1,2.3,8.7,0.8,·,·,·
CCc1ccc(/C=N/NC(=S)NCCc2ccccc2)cc1,13.7,-4.7,56.9*,12.6,0.6,-0.2,36.0,0.0,-10.6
Cc1ccc(C(=O)N2CCN(Cc3nc4sc5c(c4c(=O)[nH]3)CCCC5)CC2)cc1,4.5,-1.1,44.2*,-7.0,-0.1,-2.1,11.6,-0.9,-13.2
O=C1S/C(=C/c2ccc(N3CCOCC3)o2)C(=O)N1Cc1ccc(F)cc1,22.5,0.3,18.9,13.7,8.5,0.4,·,·,·
O=C(Nc1ccccc1C(=O)NC(Cc1ccccc1)C(=O)O)c1ccccc1 (centres undefined),2.4,-1.0,-5.8,-3.4,-14.2,2.0,·,·,·
Cn1cc(-c2coc3c(C(=O)NCc4cccc(Cl)c4)cccc23)cn1,·,·,17.4,·,2.3,0.3,·,·,·
Cc1cccc(OCC(=O)N2CCN(C(=O)COc3ccc(Cl)cc3)CC2)c1,-0.1,-3.1,84.4*,3.3,-7.2,-1.4,50.3*,-1.4,-14.9
CCCC(=O)N1CCC1(C)C(=O)NS(=O)(=O)c1ccccc1Cl (centres undefined),·,·,0.3,·,-3.7,0.2,·,·,·
